From paper PMC4769423 (BMJ Open Respiratory Research, 2016)

System: OVA-sensitised Brown Norway rat
Assay: OVA-sensitised and challenged Brown Norway rat allergy model
Type: in vivo
Conditions: 1 mg/kg intratracheal, 24 h before and 24 h after OVA challenge
How it was run: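 In OVA-sensitised Brown Norway rats, the test compound was given intratracheally 24 h before and 24 h after OVA challenge (5 sensitised-only, 9 dosed per point; or groups of eight). Alternatively, from 14 days post-sensitisation, rats received 1 mg/kg weekly for eight doses (10 per point), then aerosolised OVA 26 days later. BAL eosinophils and IL-13 were measured 48 h post-challenge. Results were given as mean±SEM; Mann-Whitney U test versus vehicle-dosed OVA controls.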

CCCC1O[C@@H]2C[C@H]3[C@@H]4CCC5=CC(=O)C=C[C@]5(C)[C@H]4[C@@H](O)C[C@]3(C)[C@]2(C(=O)CO)O1 (stereo partly shown) [budesonide]
efficacy of acute dosing (BAL eosinophils, IL-13): demonstrated efficacy
